Results on 31 molecules are retold here after ChEMBL document CHEMBL1139091, “Synthesis and antimycobacterial evaluation of benzofurobenzopyran analogues” (2007).

Values after ≈ are worked out from the molar mass of the structure shown.

The first assay has as its system Mycolicibacterium smegmatis. As to the kind of experiment: Antimycobacterial activity against Mycobacterium smegmatis mc2155 after 48 hrs by microdilution resazurin assay. The assay is classed as functional. The following applies: str. MC2 155, 48 h. In outline: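 Inoculum of M. smegmatis mc²155 grown in Dubos medium + 10% ADC; twofold serial dilutions in Dubos broth, 500 to 0.9 µg/mL. DMSO and isoniazid controls. 48 h at 37 °C, then 0.01% resazurin added, further 24 h. Growth is read as blue-to-pink change plus OD 530–630 nm.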
On the technique in general: Broth dilution looks for growth in wells or tubes with falling amounts of substance.
Molecule `C#CC(C)(C)Oc1ccc(-c2ccccc2)cc1` came in with an MIC95 greater than 100 µg/mL.
Still for that read-out and setting: next, `O=C(c1ccc(O)cc1)c1ccc(O)cc1`: 62 µg/mL (≈ 289 µM); `CC1(C)C=Cc2cc(Oc3ccccc3)ccc2O1`: 70 µg/mL (≈ 277 µM); `C#CC(C)(C)Oc1ccc2oc3c(c2c1)CCCC3`: greater than 100 µg/mL.
Same read-out and setting: next, `CC1(C)C=Cc2cc(C(=O)c3ccc(O)cc3)ccc2O1`: 32 µg/mL (≈ 114 µM); `CC1(C)C=Cc2cc(-c3ccccc3)ccc2O1`: greater than 500 µg/mL.
The same measure, in the same setting: the figure for `CC1(C)C=Cc2cc3oc4ccccc4c3cc2O1` is 20 µg/mL (≈ 79.9 µM); for `CC(=O)c1cc2oc3ccccc3c2c2c1OC(C(C)C)C2` (stereo unspecified) it is greater than 500 µg/mL.
As to `CC(=O)c1ccc2oc3ccc(O)cc3c2c1`, the MIC95 is greater than 500 µg/mL.
Same read-out and setting: the figure for `CC(=O)c1ccc2oc3ccc(C(C)=O)cc3c2c1` is 5 µg/mL (≈ 19.8 µM).
As for `CC1(C)C=Cc2cc(C(O)c3ccccc3)ccc2O1` (stereo unspecified), the MIC95 worked out at 20 µg/mL (≈ 75.1 µM).
Still for that read-out and setting: the figure for `CC1(C)CCc2cc(Cc3ccccc3)ccc2O1` is greater than 500 µg/mL; for `Oc1ccc2oc3ccc(O)cc3c2c1` it is 15 µg/mL (≈ 74.9 µM); for `CC(=O)c1ccc2oc3ccc4c(c3c2c1)C=CC(C)(C)O4` it is greater than 500 µg/mL.
The same measure, in the same setting: next, `CC1(C)C=Cc2cc(C(O)c3cccnc3)ccc2O1` (stereo unspecified): 62 µg/mL (≈ 232 µM); `CC1(C)C=Cc2c(ccc3oc4c(c23)CCCC4)O1`: greater than 500 µg/mL.
Regarding `C#CC(C)(C)Oc1ccc(Oc2ccccc2)cc1`, the MIC95 was greater than 100 µg/mL.
On the same count and under the same terms, next, `C#CC(C)(C)Oc1cccc(-c2ccccc2)c1`: greater than 100 µg/mL.
On to `CC1(C)C=Cc2c(ccc3oc4ccccc4c23)O1`, for which the MIC95 was 10 µg/mL (≈ 40 µM).
On the same count and under the same terms, next, `CC1(C)CCc2cc3oc4ccccc4c3cc2O1`: 40 µg/mL (≈ 159 µM).
Still for that read-out and setting: next, `CC1(C)CCc2c(ccc3oc4ccccc4c23)O1`: 10 µg/mL (≈ 39.6 µM); `Oc1ccc2oc3c(c2c1)CCCC3`: 31 µg/mL (≈ 165 µM).
Take `CC1(C)CCc2c(c(Br)cc3oc4ccccc4c23)O1`: the MIC95 was greater than 500 µg/mL.
`CC(=O)c1cc2oc3ccccc3c2c2c1OC(C)(C)CC2` showed an MIC95 greater than 500 µg/mL.
For the molecule `CC1(C)C=Cc2cc3oc4ccccc4c3c(Br)c2O1`, the MIC95 stood at 120 µg/mL (≈ 365 µM).
Same read-out and setting: next, `CC1(C)CCc2cc(C(=O)c3ccccc3)ccc2O1`: 50 µg/mL (≈ 188 µM); `CC1(C)C=Cc2cc(C(=O)c3ccccc3)ccc2O1`: 20 µg/mL (≈ 75.7 µM); `CC1(C)CCc2cc(C(=O)c3ccccc3)c(O)cc2O1`: 4 µg/mL (≈ 14.2 µM).
Same read-out and setting: next, `C#CC(C)(C)Oc1ccc2oc3ccc(C(C)=O)cc3c2c1`: greater than 100 µg/mL; `NNC(=O)c1ccncc1` [ISONIAZID]: 12 µg/mL (≈ 87.5 µM).

The subject of the next assay is Mycobacterium tuberculosis. Nature of the assay: Antimycobacterial activity against Mycobacterium tuberculosis H37Rv after 6 days by microdilution resazurin assay. The following applies: 144 h. The assay is classed as functional. In outline:
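M. tuberculosis H37Rv inoculum grown in Dubos medium with 10% ADC. Twofold dilutions in Dubos broth, 500 to 0.9 µg/mL, with DMSO and isoniazid controls. Incubated 6 days at 37 °C, then 0.01% resazurin added for 24 h more. Read by colour change (blue to pink) and OD 530–630 nm. MIC95 (>95% growth inhibition) derived by curve fitting.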
The molecule `C#CC(C)(C)Oc1ccc(-c2ccccc2)cc1` returned an MIC95 greater than 100 µg/mL.
The same measure, in the same setting: the figure for `O=C(c1ccc(O)cc1)c1ccc(O)cc1` is 125 µg/mL (≈ 584 µM); for `CC1(C)C=Cc2cc(Oc3ccccc3)ccc2O1` it is greater than 500 µg/mL.
Still for that read-out and setting: the figure for `C#CC(C)(C)Oc1ccc2oc3c(c2c1)CCCC3` is greater than 100 µg/mL; for `CC1(C)C=Cc2cc(C(=O)c3ccc(O)cc3)ccc2O1` it is 62 µg/mL (≈ 221 µM).
Same read-out and setting: next, `CC1(C)C=Cc2cc(-c3ccccc3)ccc2O1`: greater than 500 µg/mL.
`CC1(C)C=Cc2cc3oc4ccccc4c3cc2O1`: the MIC95 was found to be 35 µg/mL (≈ 140 µM).
Same read-out and setting: next, `CC(=O)c1cc2oc3ccccc3c2c2c1OC(C(C)C)C2` (stereo unspecified): greater than 500 µg/mL.
On the same count and under the same terms, next, `CC(=O)c1ccc2oc3ccc(O)cc3c2c1`: 8 µg/mL (≈ 35.4 µM); `CC(=O)c1ccc2oc3ccc(C(C)=O)cc3c2c1`: 10 µg/mL (≈ 39.6 µM).
Same read-out and setting: the figure for `CC1(C)C=Cc2cc(C(O)c3ccccc3)ccc2O1` (stereo unspecified) is 20 µg/mL (≈ 75.1 µM).
`CC1(C)CCc2cc(Cc3ccccc3)ccc2O1` yielded an MIC95 of 30 µg/mL (≈ 119 µM).
Same read-out and setting: next, `Oc1ccc2oc3ccc(O)cc3c2c1`: 15 µg/mL (≈ 74.9 µM).
With `CC(=O)c1ccc2oc3ccc4c(c3c2c1)C=CC(C)(C)O4`, the MIC95 is greater than 500 µg/mL.
In turn, `CC1(C)C=Cc2cc(C(O)c3cccnc3)ccc2O1` (stereo unspecified) gave an MIC95 of 62 µg/mL (≈ 232 µM).
Molecule `CC1(C)C=Cc2c(ccc3oc4c(c23)CCCC4)O1` registered an MIC95 of 120 µg/mL (≈ 472 µM).
On the same count and under the same terms, the figure for `C#CC(C)(C)Oc1ccc(Oc2ccccc2)cc1` is greater than 100 µg/mL.
In turn, `C#CC(C)(C)Oc1cccc(-c2ccccc2)c1` yielded an MIC95 greater than 100 µg/mL.
The same measure, in the same setting: next, `CC1(C)C=Cc2c(ccc3oc4ccccc4c23)O1`: 10 µg/mL (≈ 40 µM); `CC1(C)CCc2cc3oc4ccccc4c3cc2O1`: greater than 500 µg/mL.
Same read-out and setting: next, `CC1(C)CCc2c(ccc3oc4ccccc4c23)O1`: 10 µg/mL (≈ 39.6 µM).
Still for that read-out and setting: the figure for `Oc1ccc2oc3c(c2c1)CCCC3` is 500 µg/mL (≈ 2660 µM).
With `CC1(C)CCc2c(c(Br)cc3oc4ccccc4c23)O1`, the MIC95 was greater than 500 µg/mL.
Same read-out and setting: the figure for `CC(=O)c1cc2oc3ccccc3c2c2c1OC(C)(C)CC2` is greater than 500 µg/mL; for `Oc1ccc2oc3ccccc3c2c1` it is 25 µg/mL (≈ 136 µM); for `CC1(C)C=Cc2cc3oc4ccccc4c3c(Br)c2O1` it is 30 µg/mL (≈ 91.1 µM).
Still for that read-out and setting: next, `CC1(C)CCc2cc(C(=O)c3ccccc3)ccc2O1`: 30 µg/mL (≈ 113 µM).
With `CC1(C)C=Cc2cc(C(=O)c3ccccc3)ccc2O1`, the MIC95 worked out at 40 µg/mL (≈ 151 µM).
On the same count and under the same terms, the figure for `CC1(C)CCc2cc(C(=O)c3ccccc3)c(O)cc2O1` is 62 µg/mL (≈ 220 µM).
On the same count and under the same terms, the figure for `C#CC(C)(C)Oc1ccc2oc3ccc(C(C)=O)cc3c2c1` is greater than 100 µg/mL; for `NNC(=O)c1ccncc1` [ISONIAZID] it is 0.1 µg/mL (≈ 0.729 µM).
